Assays:
[1] = target: T1, Signal transducer and activator of transcription 3 (Homo sapiens, UniProt P40763); experiment: Inhibition of IL-6 induced STAT3 transcriptional activity in human HepG2 cells incubated for 1 hr followed by stimulation with IL-6 for 5.5 hrs by luciferase reporter gene assay; format: cell-based
Summary of the method: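 STAT3-dependent luciferase reporter assay in HepG2 cells with IL-6 stimulation; IC50 given as mean ± SD of at least three independent experiments.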

HEL = experiment: Antiproliferative activity against human HEL cells harboring JAK2 V617F mutant assessed as inhibition of cell growth incubated for 72 hrs by MTT assay; format: functional, cell-based
Summary of the method: (§1)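 MTT proliferation assay; MDA-MB-468 grown in DMEM/F-12 and HEL in high-glucose DMEM, each with 10% FBS and penicillin/streptomycin, at 37 °C under 5% CO₂. IC50 given as mean ± SD of at least three independent experiments.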

MDA-MB-468 = experiment: Antiproliferative activity against human MDA-MB-468 cells overexpressing STAT3 assessed as inhibition of cell growth incubated for 72 hrs by MTT assay; format: functional, cell-based; settings: MDA-MB-468, 72 h; summary of the method: as §1
MDA-MB-453 = experiment: Antiproliferative activity against human MDA-MB-453 cells expressing low levels of STAT3 assessed as inhibition of cell growth incubated for 72 hrs by MTT assay; format: functional, cell-based; settings: MDA-MB-453, 72 h
Summary of the method: (§2)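 MTT proliferation assay on MCF-7 and MDA-MB-453 cells; IC50 given as mean ± SD of at least two independent experiments.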

MCF7 = experiment: Antiproliferative activity against human MCF7 cells expressing low levels of STAT3 assessed as inhibition of cell growth incubated for 72 hrs by MTT assay; format: functional, cell-based; settings: MCF7, 72 h; summary of the method: as §2
[2] = target: T1, Signal transducer and activator of transcription 3; experiment: Binding affinity to His-tagged STAT3-SH2 domain (127 to 722 residues) (unknown origin) by surface plasmon resonance analysis
Summary of the method: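 SPR on a Biacore T200 with STAT3 SH2 domain. Analytes were run as concentration series, and KD was taken as the equilibrium constant.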

[3] = target: T1, Signal transducer and activator of transcription 3; experiment: Displacement of 5'-FAM-GpYLPQTV-NH2 from His-tagged STAT3-SH2 domain (127 to 722 residues) (unknown origin) assessed as binding rate at 100 uM […] by fluorescence polarization assay; settings: time 90.0 min
[4] = target: T1, Signal transducer and activator of transcription 3; experiment: Displacement of 5'-FAM-GpYLPQTV-NH2 from His-tagged STAT3-SH2 domain (127 to 722 residues) (unknown origin) assessed as binding rate at 50 uM […] by fluorescence polarization assay; settings: time 90.0 min
[5] = target: T1, Signal transducer and activator of transcription 3; experiment: Displacement of 5'-FAM-GpYLPQTV-NH2 from His-tagged STAT3-SH2 domain (127 to 722 residues) (unknown origin) assessed as binding rate at 20 uM […] by fluorescence polarization assay; settings: time 90.0 min

T1 sequence (P40763 whole entry): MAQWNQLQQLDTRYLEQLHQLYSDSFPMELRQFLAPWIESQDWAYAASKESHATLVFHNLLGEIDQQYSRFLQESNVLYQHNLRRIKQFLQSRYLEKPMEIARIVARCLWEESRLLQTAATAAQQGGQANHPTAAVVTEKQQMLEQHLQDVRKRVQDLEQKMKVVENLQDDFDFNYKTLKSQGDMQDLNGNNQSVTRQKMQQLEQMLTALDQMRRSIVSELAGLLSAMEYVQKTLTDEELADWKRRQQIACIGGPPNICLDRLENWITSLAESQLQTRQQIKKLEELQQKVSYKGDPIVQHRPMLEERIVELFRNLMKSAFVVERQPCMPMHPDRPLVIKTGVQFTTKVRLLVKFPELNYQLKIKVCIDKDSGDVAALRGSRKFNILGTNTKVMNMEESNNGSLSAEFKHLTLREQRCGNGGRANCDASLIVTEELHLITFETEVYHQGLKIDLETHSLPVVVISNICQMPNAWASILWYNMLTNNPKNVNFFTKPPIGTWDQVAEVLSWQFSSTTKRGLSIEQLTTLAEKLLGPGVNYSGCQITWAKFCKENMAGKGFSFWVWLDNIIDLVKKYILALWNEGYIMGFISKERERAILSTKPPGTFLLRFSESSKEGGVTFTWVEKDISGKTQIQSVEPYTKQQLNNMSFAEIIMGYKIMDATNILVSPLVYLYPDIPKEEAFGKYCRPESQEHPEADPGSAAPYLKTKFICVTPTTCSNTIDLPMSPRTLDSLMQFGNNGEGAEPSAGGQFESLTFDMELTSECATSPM

IC50 [1] | IC50 (MDA-MB-468) | SMILES | IC50 (HEL) | further results
> 10000 nM | – | CCCC(C)Oc1ccc(C(=O)Nc2ccc3nc(SCC(=O)N[C@@H](C)c4ccccc4)sc3c2)c(F)c1 (stereo partly drawn) | – | –
8860 nM | – | COc1ccc([C@H](C)NC(=O)COc2nc3ccc(NC(=O)c4ccc(OC)c(C)c4OC)cc3s2)cc1 | – | –
460 nM | 810 nM | CCCC(C)Oc1ccc(C(=O)Nc2ccc3nc(SCC(=O)N[C@@H](C)c4ccccc4)sc3c2)c(C)c1C (stereo partly drawn) | 930 nM | –
2720 nM | – | CCCC(C)Oc1ccc(C(=O)Nc2ccc3nc(SCC(=O)N[C@@H](C)c4ccccc4)sc3c2)c(C)c1 (stereo partly drawn) | – | –
220 nM | 1810 nM | COc1ccc([C@H](C)NC(=O)CSc2nc3ccc(NC(=O)c4ccc(OC(C)C)c(C)c4OC)cc3s2)cc1 | 1290 nM | –
900 nM | – | CCC[C@@H](C)Oc1ccc(C(=O)Nc2ccc3nc(SCC(=O)N[C@@H](C)c4ccccc4)sc3c2)cc1C | – | –
200 nM | 2020 nM | COc1ccc([C@H](C)NC(=O)CSc2nc3ccc(NC(=O)c4ccc(OCC(C)C)c(C)c4OC)cc3s2)cc1 | 2050 nM | –
> 10000 nM | – | CCCC(C)Oc1ccc(C(=O)Nc2ccc3nc(SCC(=O)N[C@@H](C)c4ccccc4)sc3c2)cc1CC (stereo partly drawn) | – | –
150 nM | 2240 nM | CCCC(C)Oc1ccc(C(=O)Nc2ccc3nc(SCC(=O)N[C@@H](C)c4cccc(O)c4)sc3c2)c(OC)c1C (stereo partly drawn) | 620 nM | –
– | 2210 nM | CCCC(C)Oc1ccc(C(=O)Nc2ccc3nc(SCC(=O)N[C@@H](C)c4ccccc4)sc3c2)cc1 (stereo partly drawn) | > 10000 nM | IC50 ([1]; hepg2): 1600 nM
260 nM | 1160 nM | COCCOc1ccc(C(=O)Nc2ccc3nc(SCC(=O)N[C@@H](C)c4ccc(OC)cc4)sc3c2)c(OC)c1C | 1440 nM | –
1490 nM | – | COc1ccc([C@H](C)NC(=O)CNc2nc3ccc(NC(=O)c4ccc(OC)c(C)c4OC)cc3s2)cc1 | – | –
2200 nM | – | CCCC(C)Oc1ccc(C(=O)Nc2ccc3nc(SCC(=O)N[C@@H](C)c4ccccc4)sc3c2)c(OC)c1 (stereo partly drawn) | – | –
270 nM | 500 nM | CCCC(C)Oc1ccc(C(=O)Nc2ccc3nc(SCC(=O)N[C@@H](C)c4cccc(OC)c4)sc3c2)c(OC)c1C (stereo partly drawn) | 870 nM | –
> 10000 nM | – | CCCC(C)Oc1ccc(C(=O)Nc2ccc3nc(SCC(=O)N[C@@H](C)c4ccccc4)sc3c2)cc1C#N (stereo partly drawn) | – | –
> 10000 nM | – | CCCC(C)Oc1ccc(C(=O)Nc2ccc3nc(SCC(=O)N[C@@H](C)c4ccccc4)sc3c2)cc1C(F)(F)F (stereo partly drawn) | – | –
2150 nM | – | CCCC(C)Oc1ccc(C(=O)Nc2ccc3nc(SCC(=O)N[C@@H](C)c4ccccc4)sc3c2)cc1Br (stereo partly drawn) | – | –

Further lines, the compound ahead of its results:

SMILES | IC50 [1] | IC50 (MDA-MB-468) | IC50 (HEL) | further results
COc1ccc([C@H](C)NC(=O)CSc2nc3ccc(NC(=O)c4ccc(OCCN(C)C)c(C)c4OC)cc3s2)cc1 | 520 nM | 6570 nM | 4980 nM | –
CCCC(C)Oc1ccc(C(=O)Nc2ccc3nc(SCC(=O)N[C@@H](C)c4ccccc4)sc3c2)cc1OC (stereo partly drawn) | 1420 nM | – | – | –
CCCC(C)Oc1ccc(C(=O)Nc2ccc3nc(SCC(=O)N[C@@H](C)c4ccccc4)sc3c2)c(Cl)c1 (stereo partly drawn) | 1340 nM | – | – | –
Cc1cc(Nc2nc(N[C@@H](C)c3ncc(F)cn3)ncc2Cl)[nH]n1 [AZD-1480] | – | 5870 nM | 730 nM | –
CCCC(C)Oc1ccc(C(=O)Nc2ccc3nc(SCC(=O)N[C@@H](C)c4ccccc4)sc3c2)c(F)c1F (stereo partly drawn) | > 10000 nM | – | – | –
CCCC(C)Oc1ccc(C(=O)Nc2ccc3nc(SCC(=O)N[C@@H](C)c4ccccc4)sc3c2)cc1C (stereo partly drawn) | 950 nM | 730 nM | > 10000 nM | –
N#CC[C@H](C1CCCC1)n1cc(-c2ncnc3[nH]ccc23)cn1 [RUXOLITINIB] | – | > 20000 nM | 1400 nM | –
CCCC(C)Oc1ccc(C(=O)Nc2ccc3nc(SCC(=O)N[C@@H](C)c4ccc(O)cc4)sc3c2)c(OC)c1C (stereo partly drawn) | 200 nM | 700 nM | 680 nM | –
CCCC(C)Oc1ccc(C(=O)Nc2ccc3nc(SCC(=O)N[C@@H](C)c4ccccc4O)sc3c2)c(OC)c1C (stereo partly drawn) | 170 nM | 590 nM | 970 nM | –
CCC[C@H](C)Oc1ccc(C(=O)Nc2ccc3nc(SCC(=O)N[C@@H](C)c4ccccc4)sc3c2)cc1C | 1200 nM | – | – | –
CCCC(C)Oc1ccc(C(=O)Nc2ccc3nc(SCC(=O)N[C@@H](C)c4ccccc4)sc3c2)cc1Cl (stereo partly drawn) | > 10000 nM | – | – | –
COc1ccc([C@H](C)NC(=O)CSc2nc3ccc(NC(=O)c4ccc(OCCN5CCOCC5)c(C)c4OC)cc3s2)cc1 | 240 nM | 1770 nM | 3380 nM | –
CCCC(C)Oc1ccc(C(=O)Nc2ccc3nc(SCC(=O)N[C@@H](C)c4ccccc4)sc3c2)cc1F (stereo partly drawn) | > 10000 nM | – | – | –
NS(=O)(=O)c1cccc2c1C(=O)c1cccc(O)c1C2=O | 98 nM | 730 nM | 1460 nM | –
O=[N+]([O-])c1ccc2c(c1)S(=O)(=O)C=C2 | – | – | 1590 nM | IC50 (MDA-MB-453): 4400 nM; IC50 (MCF7): 1700 nM; Kd [2]: 1530 nM; Activity [3]: 95%; Activity [4]: 71.1%; Activity [5]: 62.3%
COc1ccc([C@H](C)NC(=O)CSc2nc3ccc(NC(=O)c4ccc(OC)c(C)c4OC)cc3s2)cc1 | 120 nM | 2050 nM | 1340 nM | –
CCCc1cc(C(=O)Nc2ccc3nc(SCC(=O)N[C@@H](C)c4ccccc4)sc3c2)ccc1OC(C)CCC (stereo partly drawn) | > 10000 nM | – | – | –
COc1ccc([C@H](C)NC(=O)CSc2nc3ccc(NC(=O)c4ccc(OCCN5CCCC5)c(C)c4OC)cc3s2)cc1 | 1030 nM | 3360 nM | 10400 nM | –
